Assay results from ChEMBL document CHEMBL2384903, “Highly efficient biocompatible neuroprotectants with dual activity as antioxidants and P2Y receptor agonists” (J Med Chem, 2013).

Experiments:
PC-12 [1] = test: Cytotoxicity against rat PC12 cells assessed as cell viability up to 200 uM after 48 hrs by MTT assay; format: cell-based; conditions: pc-12, 48 h
Procedure, shortened: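 PC12 cells were exposed to compounds at various concentrations up to 200 μM for 48 h, and viability was measured by MTT assay.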

P2Y purinoceptor 1 [2] = target: P2Y purinoceptor 1 (Rattus norvegicus, UniProt P49651); test: Agonist activity at rat brain P2Y1R transfected in HEK293 cells assessed as induction of intracellular calcium mobilization by fluorescence assay; format: functional, cell-based
Sequence of P2Y purinoceptor 1 (Rattus norvegicus, UniProt P49651) (P49651 whole entry): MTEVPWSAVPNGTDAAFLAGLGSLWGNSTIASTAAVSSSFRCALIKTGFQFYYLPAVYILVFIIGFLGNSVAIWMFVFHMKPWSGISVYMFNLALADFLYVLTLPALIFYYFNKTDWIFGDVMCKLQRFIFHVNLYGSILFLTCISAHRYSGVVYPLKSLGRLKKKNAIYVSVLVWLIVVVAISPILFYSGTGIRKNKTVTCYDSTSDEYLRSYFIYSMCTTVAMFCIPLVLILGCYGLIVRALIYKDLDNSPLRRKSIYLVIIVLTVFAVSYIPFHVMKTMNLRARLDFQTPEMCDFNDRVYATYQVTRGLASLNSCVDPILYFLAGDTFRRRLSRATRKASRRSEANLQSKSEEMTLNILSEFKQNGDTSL

[3] = Antioxidant activity assessed as free radical scavenging activity after 7 mins by ABTS radical cation decolorization assay; format: functional
Procedure, shortened: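 ABTS•+ is made from 7 mM ABTS and 2.45 mM persulfate (final), left in the dark at RT for 12–16 h, then diluted in water pH 7.4 to A734 0.80. It is mixed with compound or Trolox standard (final 0–60 μM), and A734 is read at exactly 7 min. Percent inhibition is plotted against concentration, with solvent blanks. Each run is done at least three times, in triplicate.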

P2Y purinoceptor 1 [4] = target: P2Y purinoceptor 1 (Homo sapiens, UniProt P47900); test: Agonist activity at human GFP-tagged P2Y1R transfected in human 1321N1 cells assessed as induction of intracellular calcium mobilization by fluorescence assay; format: functional, cell-based
Sequence of P2Y purinoceptor 1 (Homo sapiens, UniProt P47900) (P47900 whole entry): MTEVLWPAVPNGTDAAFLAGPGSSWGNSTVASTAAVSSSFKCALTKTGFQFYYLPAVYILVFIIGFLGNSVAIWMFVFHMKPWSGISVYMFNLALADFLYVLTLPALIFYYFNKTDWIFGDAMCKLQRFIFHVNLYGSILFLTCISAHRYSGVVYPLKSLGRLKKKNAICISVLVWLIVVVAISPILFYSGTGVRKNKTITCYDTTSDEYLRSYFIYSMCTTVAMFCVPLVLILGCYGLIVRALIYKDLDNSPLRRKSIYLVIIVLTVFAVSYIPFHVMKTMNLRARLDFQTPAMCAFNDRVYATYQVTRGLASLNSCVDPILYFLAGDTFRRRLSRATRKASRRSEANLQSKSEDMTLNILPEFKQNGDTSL

[5] = Antioxidant activity assessed as inhibiton of Fe2+-induced Fenton reaction-mediated hydroxyl radical formation from H2O2 measured for 150 secs by ESR analysis in presence of DMPO; format: functional
Procedure, shortened: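 Spin-trap ESR run at room temperature, final volume 100 μL. 5–500 μM compound is combined with ammonium iron(II) sulfate (1 mM stock) and Tris pH 7.4. After 30 s mixing, DMPO (100 mM stock) and H2O2 (100 mM stock) are added, with final pH 7.2–7.4. Spectrum is recorded 150 s after H2O2 at 9.76 GHz, 6.35 mW. Mean ± SD of three experiments.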

PC-12 [6] = test: Antioxidant activity in rat PC12 cells assessed as inhibition of Fe2+-induced ROS production after 1 hr by DCFH-DA staining-based fluorometric analysis; format: functional, cell-based
Procedure, shortened: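 PC12 cells grown in DMEM, seeded 24 h. Loaded with DCFH-DA (ethanol stock diluted 100-fold in PBS) for 20 min, then probe removed. Nucleotides added at final 0.2–200 μM, and oxidation started with FeSO4 at final 0.16 μM. Fluorescence at 485/530 nm read during 1 h at 37 °C. […] Mean ± SD of two experiments.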

P2Y purinoceptor 11 = target: T1, P2Y purinoceptor 11 (Homo sapiens, UniProt Q96G91); test: Agonist activity at human GFP-tagged P2Y11R transfected in human 1321N1 cells assessed as induction of intracellular calcium mobilization by fluorescence assay; format: functional, cell-based
T1 sequence (Q96G91 whole entry): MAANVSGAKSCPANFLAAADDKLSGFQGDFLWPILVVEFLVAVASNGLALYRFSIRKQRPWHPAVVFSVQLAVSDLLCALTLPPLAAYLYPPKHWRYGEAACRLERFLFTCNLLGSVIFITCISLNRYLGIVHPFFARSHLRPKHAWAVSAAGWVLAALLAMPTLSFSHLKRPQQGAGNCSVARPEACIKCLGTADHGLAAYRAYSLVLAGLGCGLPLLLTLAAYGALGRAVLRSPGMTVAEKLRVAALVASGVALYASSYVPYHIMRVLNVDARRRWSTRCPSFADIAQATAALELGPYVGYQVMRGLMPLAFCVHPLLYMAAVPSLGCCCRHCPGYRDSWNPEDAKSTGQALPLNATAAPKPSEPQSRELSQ

PC-12 [7] = test: Antioxidant activity in rat PC12 cells assessed as inhibition of Fe2+-induced ROS production at 100 uM after 1 hr by DCFH-DA staining-based fluorometric analysis relative to control; format: functional; conditions: PC-12, 1 h
Procedure, shortened: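 PC12 cells in DMEM were seeded 24 h, loaded 20 min with diluted DCFH-DA and washed. Nucleotides were then added at 0.2−200 μM final. Oxidation was started with FeSO4 at 0.16 μM final and plates were incubated 1 h at 37 °C. DCF fluorescence was read at 485/530 nm, and percent inhibition of ROS was taken against untreated oxidized control.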

[8] = Rattus norvegicus, PC-12, 1 h, read-out: IC50

Row | IC50 [3] [µM] | EC50 (P2Y purinoceptor 1 [4]) [µM] | IC50 [5] [µM] | IC50 (PC-12 [6]; [8]) [µM] | SMILES | further results
1 | – | – | – | – | [BH3-]P(=O)(OC[C@H]1O[C@@H](n2cnc3c(N)nc(Cl)nc32)[C@H](O)[C@@H]1O)OP(=O)([O-])C(Cl)(Cl)P(=O)([O-])[O-].[Na+].[Na+].[Na+].[Na+] (some centres not stated) | Activity (PC-12 [1]): Non-toxic
2 | 23 | 0.074 | 66 | 1 | B[P@@](=O)(OC[C@H]1O[C@@H](n2cnc3c(N)nc(Cl)nc32)[C@H](O)[C@@H]1O)OP(=O)(O)OP(=O)(O)O | EC50 (P2Y purinoceptor 1 [2]): 0.0045 µM
3 | – | – | – | – | CSc1nc(N)c2ncn([C@@H]3O[C@H](COP(=O)(O)OP(=O)(O)O)[C@H](O)[C@H]3OC(=O)c3ccccc3)c2n1 | EC50 (P2Y purinoceptor 11; read-out: EC50): 1.5 µM
4 | 18 | – | – | 20 | Cc1c(C)c2c(c(C)c1O)CCC(C)(C(=O)O)O2 (configuration not stated) [TROLOX] | –
5 | > 60 | 0.2 | 59 | 0.4 | B[P@@](=O)(OC[C@H]1O[C@@H](n2cnc3c(N)ncnc32)[C@H](O)[C@@H]1O)OP(=O)(O)OP(=O)(O)OP(=O)(O)OP(=O)(O)OC[C@H]1O[C@@H](n2cnc3c(N)ncnc32)[C@H](O)[C@@H]1O | EC50 (P2Y purinoceptor 11; 1321-n1): Not Active
6 | 24 | 2.5 | 36 | 2.6 | B[P@](=O)(OC[C@H]1O[C@@H](n2cnc3c(N)nc(Cl)nc32)[C@H](O)[C@@H]1O)OP(=O)(O)OP(=O)(O)O | –
7 | 61 | 1.2 | 161 | 5 | BP(=O)(OP(=O)(O)OP(=O)(O)OC[C@H]1O[C@@H](n2cnc3c(N)ncnc32)[C@H](O)[C@@H]1O)OP(=O)(O)OP(=O)(O)OC[C@H]1O[C@@H](n2cnc3c(N)ncnc32)[C@H](O)[C@@H]1O | –
8 | 27 | 0.95 | 60 | 0.19 | B[P@](=O)(OC[C@H]1O[C@@H](n2cnc3c(N)nc(Cl)nc32)[C@H](O)[C@@H]1O)OP(=O)(O)C(Cl)(Cl)P(=O)(O)O | EC50 (P2Y purinoceptor 11; read-out: EC50): 0.13 µM
9 | – | – | 54 | – | O=C(O)CN(CCN(CC(=O)O)CC(=O)O)CC(=O)O [EDETIC ACID] | –

Row | SMILES | IC50 [3] [µM] | EC50 (P2Y purinoceptor 1 [4]) [µM] | IC50 [5] [µM] | IC50 (PC-12 [6]; [8]) [µM] | further results
10 | Nc1ncnc2c1ncn2[C@@H]1O[C@H](COP(=O)(O)OP(=O)(O)OP(=O)(O)O)[C@@H](O)[C@H]1O [ADENOSINE TRIPHOSPHATE] | 60 | – | > 500 | – | IC50 (PC-12 [6]; pc-12): Not Active; inhibition at 100 µM (PC-12 [7]): 45%
11 | B[P@](=O)(OC[C@H]1O[C@@H](n2cnc3c(N)ncnc32)[C@H](O)[C@@H]1O)OP(=O)(O)O | 24 | 13 | 41 | 1 | EC50 (P2Y purinoceptor 11; read-out: EC50): 2.9 µM
